The nature of series [1]: melting temperature; fluorescence melt of hairpins on a sequencing array, two-state fit, raised by 9.35 °C to match UV melts. The note with it: sodium 0.088 M. The method, boiled down:
(§1)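 On a sequenced MiSeq flow cell, library hairpins with annealed Cy3 and quencher oligos were imaged for Cy3 fluorescence in 2.5 °C steps up to 60 °C, in 50 mM Na-HEPES pH 8.0, 25 mM NaCl. Normalisation used pre-quench Cy3 and control constructs. Bootstrapped two-state fits gave melting temperature and folding enthalpy, combined by inverse variance across four replicates and with fitted temperatures raised by 9.35 °C to match UV melts.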

The nature of series [2]: folding enthalpy; higher = less favourable; fluorescence melt of hairpins on a sequencing array, two-state fit. The following applies: sodium 0.088 M. The method, boiled down: as §1

As to GCGTTACGAAAGTACCGC (((.(((....))).))), in series [1], the Tm was 53.7 °C. In addition, the folding enthalpy in series [2] is -131 kJ/mol.
With GTCTAAGGAAACCTAGAC (((((.(....).))))), the Tm in series [1] came out at 34.3 °C. In series [2], the folding enthalpy was -108 kJ/mol.
In the case of GTTGGTGGAAACACCAAC (((((((....))))))), the Tm in series [1] was 66.2 °C. The folding enthalpy in series [2] was -193 kJ/mol.
The like results for CGCTACGGAAACGTCGCG (((.(((....))).))) were, in that order, 51.9 °C and -165 kJ/mol.
For GGAAATGAAAATTTCC ((((((....)))))), the Tm in series [1] is 48.8 °C. For the same sequence, in series [2], the folding enthalpy was -122 kJ/mol.
GACTGCGAAAGCAATGTC ((((((....)))..))): the Tm in series [1] is 44.3 °C. In series [2], the folding enthalpy is -62.4 kJ/mol.
On the same counts, the results for TTTGTGAAAACAAA (((((....))))) are 35.6 °C and -52.6 kJ/mol.
The like results for GTAAAAGGAAACTTTTAC (((((((....))))))) were, in that order, 46.4 °C and -155 kJ/mol.
For GAGGGTGGAAACATCCTC ((((.((....)).)))), the Tm in series [1] amounted to 50.5 °C. For the same sequence, in series [2], the folding enthalpy was -162 kJ/mol.
As to GTCGCCTCGAAAGAGGAC (((..(((....)))))), in series [1], the Tm was 31.3 °C. Also, in series [2], the folding enthalpy is -39.7 kJ/mol.
On the same counts, the results for GTCGTCGGAAACAACGAC (((((.(....).))))) are 48.3 °C and -159 kJ/mol.
The like results for GTGGGAGGAAACTTCCGC (.((.((....)).)).) were, in that order, 40.6 °C and -99.8 kJ/mol.
Regarding GTAATGGGAAACTATTAC (((((.(....).))))), the Tm in series [1] was determined as 34.5 °C. The folding enthalpy in series [2] is -119 kJ/mol.
On the same counts, the results for ACCCGGAAACGGGT (((((....))))) are 58.1 °C and -81.5 kJ/mol.
As for CGTACGGAAACGTCGACG ((((((....)))..))), the Tm in series [1] came to 37.5 °C. For the same sequence, in series [2], the folding enthalpy is -53.8 kJ/mol.
With GAGCCAGGAAACTGACTC (((.(((....))).))), in series [1], the Tm was determined as 44 °C. The folding enthalpy in series [2] was -154 kJ/mol.
On the same counts, the results for GCAGGACCGAAAGGTTGC (((..(((....)))))) are 44.8 °C and -86.5 kJ/mol.
For the sequence GAACAGACGAAAGTCTTC (((..(((....)))))), the Tm in series [1] stood at 25.6 °C. The folding enthalpy in series [2] is -39.4 kJ/mol.
GATCGATCGGTCGATC ((((((....)))))): the Tm in series [1] was 52 °C. For the same sequence, the folding enthalpy in series [2] was -174 kJ/mol.
Take GCAATGCGAAAGCAATGC (((.(((....))).))): in series [1], the Tm was determined as 56.5 °C. The folding enthalpy in series [2] is -167 kJ/mol.
GAGACAACGAAAGTTCTC (((..(((....)))))): the Tm in series [1] was found to be 28.3 °C. Further, the folding enthalpy in series [2] is -85.3 kJ/mol.
In the case of GATGACGAAAGTCTAATC ((((((....)))..))), the Tm in series [1] amounted to 29.9 °C. In series [2], the folding enthalpy is -50.2 kJ/mol.
As for GGAACCGAAAGGTTATCC ((((((....)))..))), the Tm in series [1] turned out to be 35.9 °C. For the same sequence, in series [2], the folding enthalpy is -49.3 kJ/mol.
The like results for CCATGGAAACATGG (((((....))))) were, in that order, 49.6 °C and -97.2 kJ/mol.
The like results for GCAGTACGAAAGTAATGC (((.(((....))).))) were, in that order, 55.4 °C and -168 kJ/mol.
The like results for GGATGAGGAAACTTGTCC (((..((....))..))) were, in that order, 31.1 °C and -102 kJ/mol.
As to GTTTGAGGAAACTTAAAC ((((.((....)).)))), the Tm in series [1] amounted to 36.9 °C. For the same sequence, the folding enthalpy in series [2] is -76.8 kJ/mol.
The like results for GCGTAGGCACGC ((((....)))) were, in that order, 60.8 °C and -59.1 kJ/mol.
The like results for GCGGACTGCCGC ((((....)))) were, in that order, 54.5 °C and -103 kJ/mol.
The like results for GTCTGTGGAAACGTAGAC ((((..(....)..)))) were, in that order, 37.2 °C and -98.5 kJ/mol.
GAGAGTGGAAACACTCCC (.(((((....))))).): the Tm in series [1] was found to be 38.1 °C. Besides, in series [2], the folding enthalpy is -57.4 kJ/mol.
The like results for GTGCGCGAAAGCGGGCAC ((((((....)))..))) were, in that order, 60.7 °C and -66.4 kJ/mol.
For the sequence GTGGTGGGAAACCACTAC ((.((((....)))).)), the Tm in series [1] is 56.1 °C. Also, the folding enthalpy in series [2] is -94 kJ/mol.
Turning to CTAACGAAAGTTAG (((((....))))), in series [1], the Tm was 49.4 °C. In series [2], the folding enthalpy is -99.8 kJ/mol.
The like results for GCGTTGCGAAAGCGATGC ((.(.((....)).).)) were, in that order, 57.6 °C and -91.6 kJ/mol.
On the same counts, the results for GCATTAGCGAAAGCTTGC (((..(((....)))))) are 40 °C and -75.9 kJ/mol.
The like results for GCTGAGCGAAAGCTCCGC ((.((((....)))).)) were, in that order, 57.7 °C and -82.3 kJ/mol.
Take GTCTCGGGAAACCGAAAC ((.((((....)))).)): the Tm in series [1] worked out at 34.7 °C. The folding enthalpy in series [2] is -64.6 kJ/mol.
The like results for GATCCCCCAGGGATC ((((((...)))))) were, in that order, 63.8 °C and -142 kJ/mol.
Turning to GTCCGTCGAAAGACTGAC (((.(((....))).))), the Tm in series [1] stood at 47.8 °C. The folding enthalpy in series [2] was -119 kJ/mol.
Take GTAGTCGAAAGACAATAC ((((((....)))..))): the Tm in series [1] is 28.3 °C. The folding enthalpy in series [2] is -63.6 kJ/mol.
As to GCGTTATGACGC ((((....)))), the Tm in series [1] came out at 56.2 °C. Moreover, the folding enthalpy in series [2] is -105 kJ/mol.
The like results for GCGAGGCGAAAGCCCGGC ((..(((....)))..)) were, in that order, 63.8 °C and -43.8 kJ/mol.
On the same counts, the results for GATCGGCTTCCGATC ((((((...)))))) are 56.1 °C and -188 kJ/mol.
Consider GCGCATGGAAACATGTGC ((.((((....)))).)), for which the Tm in series [1] stood at 57.1 °C. The folding enthalpy in series [2] is -153 kJ/mol.
On the same counts, the results for CGGTACCGGAAACGGCCG (((..(((....)))))) are 40.9 °C and -86.9 kJ/mol.
Turning to GGCTCTCGAAAGAGGCC (((.(((....)))))), the Tm in series [1] is 56.9 °C. For the same sequence, the folding enthalpy in series [2] is -180 kJ/mol.
The like results for GGGCTCGAAAGAGGGCCC ((((((....)))..))) were, in that order, 54.6 °C and -165 kJ/mol.
On the same counts, the results for GCTGACGAAAGTCTGAGC ((((((....)))..))) are 43.5 °C and -84.3 kJ/mol.
Regarding GAGAGCGAAAGCTGGCTC ((((((....)))..))), in series [1], the Tm came to 37.2 °C. The folding enthalpy in series [2] was -56.5 kJ/mol.
On the same counts, the results for GCTGGTGGAAACGTCAGC ((((..(....)..)))) are 43.3 °C and -100 kJ/mol.
On the same counts, the results for GTGACGGCGAAAGCCCAC (((..(((....)))))) are 44.3 °C and -50.7 kJ/mol.
In the case of GATCTTCCCAAGATC ((((((...)))))), the Tm in series [1] stood at 45.8 °C. Also, in series [2], the folding enthalpy is -157 kJ/mol.
The like results for GCGTGGGGAAACCCACAC (.(((((....))))).) were, in that order, 46.9 °C and -48.4 kJ/mol.
For the sequence GATGCCGAAAGGCCATC ((((((....))).))), the Tm in series [1] was found to be 46.9 °C. Moreover, the folding enthalpy in series [2] was -59.3 kJ/mol.
The like results for GATCGTGGAAACACGACC (.(((((....))))).) were, in that order, 41.7 °C and -55.5 kJ/mol.
On the same counts, the results for GATCAGTCCTCTGATC ((((((....)))))) are 51.1 °C and -166 kJ/mol.
On the same counts, the results for GCTGGGGCGAAAGCCAGC (((..(((....)))))) are 55.3 °C and -70.3 kJ/mol.
Take GATCTAGCTGTAGATC ((((((....)))))): the Tm in series [1] worked out at 39.9 °C. Besides, the folding enthalpy in series [2] was -137 kJ/mol.
As to GTGTAACGAAAGTTCAC (((.(((....)))))), in series [1], the Tm worked out at 44.6 °C. Besides, the folding enthalpy in series [2] was -83.8 kJ/mol.
For GCTTAGCGAAAGCGATGC ((.(.((....)).).)), the Tm in series [1] amounted to 59.5 °C. Besides, the folding enthalpy in series [2] is -78 kJ/mol.
As for GTCGCCGAAAGGCTGGAC ((((((....)))..))), the Tm in series [1] was 44 °C. Also, the folding enthalpy in series [2] is -54.6 kJ/mol.
The like results for GTCAAGCGAAAGCTGGAC (((.(((....))).))) were, in that order, 62.4 °C and -123 kJ/mol.
The like results for GATCGGATTCCGATC ((((((...)))))) were, in that order, 54.6 °C and -187 kJ/mol.
On the same counts, the results for GTTCACGAAAGTGATAAC ((((((....)))..))) are 35 °C and -45.1 kJ/mol.
As to GGAACCCGAAAGGGCTCC (((.(((....))).))), the Tm in series [1] amounted to 54.5 °C. In addition, in series [2], the folding enthalpy was -136 kJ/mol.
Take GATCCGTGGCCGGATC ((((((....)))))): the Tm in series [1] was found to be 57.7 °C. The folding enthalpy in series [2] was -164 kJ/mol.
On the same counts, the results for CGCCGCCGGAAACGGGCG (((..(((....)))))) are 51.9 °C and -69 kJ/mol.
On to GACTCAGGAAACTGAGTC (((((((....))))))), for which the Tm in series [1] is 60.8 °C. For the same sequence, in series [2], the folding enthalpy was -193 kJ/mol.
On the same counts, the results for GATCAATGACTTGATC ((((((....)))))) are 39.7 °C and -122 kJ/mol.
Turning to GGACGGGGAAACCCACCC ((..(((....)))..)), the Tm in series [1] is 26.1 °C. In addition, the folding enthalpy in series [2] is -43.6 kJ/mol.
As for GGAGTACGAAAGTATTCC (((.(((....))).))), in series [1], the Tm was determined as 49.2 °C. For the same sequence, the folding enthalpy in series [2] is -139 kJ/mol.
Consider GAGACCGGAAACGGTCCC (.(((((....))))).), for which the Tm in series [1] came out at 46.9 °C. The folding enthalpy in series [2] was -42.6 kJ/mol.
On the same counts, the results for GCGCTGCGAAAGCTGAGC ((.(.((....)).).)) are 57.6 °C and -88.7 kJ/mol.

For the origin of these results see the array DNA melting data of Ke et al. (doi:10.1101/2024.01.08.574731).
